Measurements as given in ChEMBL document CHEMBL1133018, “Deltorphin II analogues with 6-hydroxy-2-aminotetralin-2-carboxylic acid in position 1” (J Med Chem, 2000).
*1 amine or outer side, *2 acyl side, *3 side chain or, on linkers, in order; H or OH if unused. Where a SMILES comes first, the peptide text is derived from it. [ ]: non-standard residue; d: D form. X1 = O=C([C@@]1(N[*:1])CCc2cc(O)ccc2C1)[*:2]; X2 = O=C([C@]1(N[*:1])CCc2cc(O)ccc2C1)[*:2]

Assays:
Mu-type opioid receptor = Mu-type opioid receptor (Cavia porcellus, UniProt P97266); experiment: inhibitory concentration for inhibition of electrically induced smooth muscle contractions of GPI (guinea pig ileum) myenteric-plexus-longitudinal muscle strips.; assay type: functional, tissue-based
Chain of Mu-type opioid receptor (P97266 whole entry): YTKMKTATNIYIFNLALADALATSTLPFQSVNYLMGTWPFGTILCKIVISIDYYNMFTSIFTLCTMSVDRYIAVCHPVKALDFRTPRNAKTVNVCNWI
How it was run: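 Longitudinal muscle-myenteric plexus strips from ileum of male guinea pigs (400-600 g), electrically stimulated under standard conditions. IC50 taken as 50% inhibition of twitch, mean ± SEM of 4-6 measurements. Where no IC50 was reached, % inhibition is given at 10^-6 or 10^-5 M (n = 4).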

[1] = biological target: T1, Delta-type opioid receptor (Rattus norvegicus, UniProt P33533); experiment: Binding affinities against Opioid receptor delta 1 of rat brain using [3H]p-Cl-Phe4-DPDPE as radioligand.
T1 sequence (P33533 whole entry): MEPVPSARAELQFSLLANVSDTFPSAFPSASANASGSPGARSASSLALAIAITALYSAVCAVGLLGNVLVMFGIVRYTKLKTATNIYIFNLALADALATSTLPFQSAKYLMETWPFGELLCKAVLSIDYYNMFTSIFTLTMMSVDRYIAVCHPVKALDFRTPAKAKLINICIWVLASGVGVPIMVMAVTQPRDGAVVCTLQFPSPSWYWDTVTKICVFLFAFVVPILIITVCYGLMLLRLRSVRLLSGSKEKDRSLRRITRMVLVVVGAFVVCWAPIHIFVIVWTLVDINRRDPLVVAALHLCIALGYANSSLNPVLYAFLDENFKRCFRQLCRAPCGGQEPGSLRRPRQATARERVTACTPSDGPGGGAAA
How it was run: (§1)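 Wistar rat brain (minus cerebellum) membranes, 300-500 µg protein, 50 mM Tris-HCl pH 7.4. Displacement of [3H]pClPhe4-DPDPE (0.8 nM, 25 °C, 90 min) or [3H]Ile5,6-deltorphin II (0.5 nM, 35 °C, 45 min). Filtration, scintillation counting. Nonspecific binding defined with 10 µM naloxone. Ki as mean ± SEM of 3-5 runs in duplicate; Hill slopes also fitted.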

Rattus norvegicus [2] = species: Rattus norvegicus; experiment: Stimulation of [35S]GTP-gamma-S, binding at the concentration of 0.1 uM.; assay type: functional
How it was run: (§2)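 Rat frontal cortex crude membranes, 10 µg protein, in 50 mM Tris-HCl with 1 mM EGTA, 3 mM MgCl2, 100 mM NaCl. Incubated with 30 µM GDP and 0.05 nM [35S]GTPγS, 1 h at 30 °C. Nonspecific binding taken with 10 µM unlabeled GTPγS. Filtered and counted. Stimulation expressed as % of specific binding, mean ± SEM of three triplicate experiments.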

[3] = biological target: T1, Delta-type opioid receptor; experiment: Binding affinities against delta 2 opioid receptor of rat brain using [3H]Ile5,6-deltorphin II as radioligand.; how it was run: as §1
[4] = biological target: Mu-type opioid receptor (Rattus norvegicus) (UniProt P33535)
Chain of Mu-type opioid receptor (Rattus norvegicus) (P33535 whole entry, looked up): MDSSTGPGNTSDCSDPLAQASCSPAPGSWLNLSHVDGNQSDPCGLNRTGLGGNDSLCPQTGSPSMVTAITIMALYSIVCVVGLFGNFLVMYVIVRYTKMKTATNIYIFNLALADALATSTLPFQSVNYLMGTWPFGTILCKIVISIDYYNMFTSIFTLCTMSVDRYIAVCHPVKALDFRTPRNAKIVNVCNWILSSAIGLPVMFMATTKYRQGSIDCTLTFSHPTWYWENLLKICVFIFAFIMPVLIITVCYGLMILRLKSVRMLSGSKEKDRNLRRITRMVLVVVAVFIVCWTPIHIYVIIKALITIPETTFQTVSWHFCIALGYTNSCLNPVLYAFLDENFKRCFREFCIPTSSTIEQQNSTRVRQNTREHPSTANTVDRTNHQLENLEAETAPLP

[5] = biological target: Delta-type opioid receptor (Rattus norvegicus) (UniProt P33533)
Chain of Delta-type opioid receptor (Rattus norvegicus) (P33533 whole entry): as the sequence (P33533 whole entry) above

[6] = biological target: Delta-type opioid receptor (Rattus norvegicus) (UniProt P33533); remark: listed apart in the source
Rattus norvegicus [7] = species: Rattus norvegicus; experiment: Stimulation of [35S]GTP-gamma-S, binding at the concentration of 1 uM.; assay type: functional; how it was run: as §2
[8] = biological target: Mu-type opioid receptor (Rattus norvegicus) (UniProt P33535); remark: listed apart in the source
[9] = biological target: Delta-type opioid receptor (Rattus norvegicus) (UniProt P33533); remark: listed apart in the source

In the case of `CC[C@H](C)[C@H](NC(=O)[C@H](CCC(=O)O)NC(=O)[C@H](Cc1ccccc1)NC(=O)[C@H](C)NC(=O)[C@@]1(N)CCc2cc(O)ccc2C1)C(=O)N[C@H](C(=O)NCC(N)=O)[C@@H](C)CC` (H-[X1]AFEIIG-NH2), the IC50 (Mu-type opioid receptor) is reported as 5130 nM, the Ki [1] is reported as 0.16 nM and the Stimulation (Rattus norvegicus [2]) is reported as 155%. The Ki [3] was 0.34 nM, the Hill coefficient [4] was -1.01 and the Hill coefficient [5] was -0.34. The Hill coefficient [6] was -0.69.
In the case of `CC[C@H](C)[C@H](NC(=O)[C@H](CCC(=O)O)NC(=O)[C@H](Cc1ccccc1)NC(=O)[C@H](C)NC(=O)[C@]1(N)CCc2cc(O)ccc2C1)C(=O)N[C@H](C(=O)NCC(N)=O)[C@@H](C)CC` (H-[X2]AFEIIG-NH2), the IC50 (Mu-type opioid receptor) is reported as > 10000 nM, the Ki [1] is reported as 0.94 nM and the Stimulation (Rattus norvegicus [7]) is reported as 136.9%. It also gave a Ki [3] of 1 nM, a Hill coefficient [8] of -1.09 and a Hill coefficient [9] of -0.42. It also gave a Hill coefficient [6] of -0.5.
